Tests used:
Type in all cases: functional
[1] = target: T1, Soluble guanylate cyclase (Homo sapiens) (UniProt Q02153+O75343+P33402+Q02108); experiment: Ratio of activation of sGC by compound over that of control, in presence of carbon monooxide (basal activity 33+/-3 nmol/min/mg in absence of CO)
[2] = target: Soluble guanylate cyclase (Homo sapiens, UniProt O75343+P33402+Q02108+Q02153); experiment: Effect on YC-1 mediated activation of sGC in presence of carbon monoxide
In short: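 Purified sGC from a baculovirus/Sf9 expression system, measured with CO by end-point assay in 4% v/v DMSO across a range of YC-1 concentrations, with and without a fixed level of the test compound. Assays ran 2 min in triplicate, and errors are mean + range/2. EC50 came from a four-parameter logistic fit.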

[3] = target: T1, Soluble guanylate cyclase (Homo sapiens); experiment: Ratio of activation of sGC by compound over that of control, in absence of carbon monooxide (basal activity 33+/-3 nmol/min/mg)

Soluble guanylate cyclase, sequence (Q02153 whole entry): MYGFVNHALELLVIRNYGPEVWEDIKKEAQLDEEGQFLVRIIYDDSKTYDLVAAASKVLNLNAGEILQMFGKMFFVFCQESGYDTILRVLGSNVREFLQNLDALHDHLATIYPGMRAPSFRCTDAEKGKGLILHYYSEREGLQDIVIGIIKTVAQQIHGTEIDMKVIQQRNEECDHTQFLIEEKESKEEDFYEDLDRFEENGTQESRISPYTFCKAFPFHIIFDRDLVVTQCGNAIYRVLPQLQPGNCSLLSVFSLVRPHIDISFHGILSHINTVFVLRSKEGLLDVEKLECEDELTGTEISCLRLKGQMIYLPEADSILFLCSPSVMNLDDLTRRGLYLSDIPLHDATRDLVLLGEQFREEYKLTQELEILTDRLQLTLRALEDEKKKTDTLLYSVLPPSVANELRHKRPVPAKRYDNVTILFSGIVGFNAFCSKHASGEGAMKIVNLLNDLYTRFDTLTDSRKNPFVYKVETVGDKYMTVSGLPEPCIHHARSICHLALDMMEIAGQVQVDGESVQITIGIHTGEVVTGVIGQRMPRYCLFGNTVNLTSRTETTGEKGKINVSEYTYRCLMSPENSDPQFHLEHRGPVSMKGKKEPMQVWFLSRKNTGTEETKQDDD
Soluble guanylate cyclase, sequence (O75343 whole entry): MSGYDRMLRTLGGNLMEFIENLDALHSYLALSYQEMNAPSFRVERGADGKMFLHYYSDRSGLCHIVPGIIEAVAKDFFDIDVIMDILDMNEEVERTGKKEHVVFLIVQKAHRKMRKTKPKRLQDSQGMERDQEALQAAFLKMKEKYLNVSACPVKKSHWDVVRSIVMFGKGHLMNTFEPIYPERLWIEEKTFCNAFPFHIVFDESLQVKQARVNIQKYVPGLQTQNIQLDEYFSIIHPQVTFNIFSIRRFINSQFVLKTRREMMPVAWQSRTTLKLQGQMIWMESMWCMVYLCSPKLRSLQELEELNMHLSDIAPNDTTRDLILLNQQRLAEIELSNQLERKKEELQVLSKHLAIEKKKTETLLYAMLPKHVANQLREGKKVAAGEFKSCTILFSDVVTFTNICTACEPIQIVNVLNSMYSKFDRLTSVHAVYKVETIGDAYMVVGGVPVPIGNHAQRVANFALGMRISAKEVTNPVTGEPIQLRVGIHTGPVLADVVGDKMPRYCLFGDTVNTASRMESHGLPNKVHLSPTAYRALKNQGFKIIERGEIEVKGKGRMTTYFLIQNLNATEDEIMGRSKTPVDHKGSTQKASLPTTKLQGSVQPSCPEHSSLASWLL
Soluble guanylate cyclase, sequence (P33402 whole entry): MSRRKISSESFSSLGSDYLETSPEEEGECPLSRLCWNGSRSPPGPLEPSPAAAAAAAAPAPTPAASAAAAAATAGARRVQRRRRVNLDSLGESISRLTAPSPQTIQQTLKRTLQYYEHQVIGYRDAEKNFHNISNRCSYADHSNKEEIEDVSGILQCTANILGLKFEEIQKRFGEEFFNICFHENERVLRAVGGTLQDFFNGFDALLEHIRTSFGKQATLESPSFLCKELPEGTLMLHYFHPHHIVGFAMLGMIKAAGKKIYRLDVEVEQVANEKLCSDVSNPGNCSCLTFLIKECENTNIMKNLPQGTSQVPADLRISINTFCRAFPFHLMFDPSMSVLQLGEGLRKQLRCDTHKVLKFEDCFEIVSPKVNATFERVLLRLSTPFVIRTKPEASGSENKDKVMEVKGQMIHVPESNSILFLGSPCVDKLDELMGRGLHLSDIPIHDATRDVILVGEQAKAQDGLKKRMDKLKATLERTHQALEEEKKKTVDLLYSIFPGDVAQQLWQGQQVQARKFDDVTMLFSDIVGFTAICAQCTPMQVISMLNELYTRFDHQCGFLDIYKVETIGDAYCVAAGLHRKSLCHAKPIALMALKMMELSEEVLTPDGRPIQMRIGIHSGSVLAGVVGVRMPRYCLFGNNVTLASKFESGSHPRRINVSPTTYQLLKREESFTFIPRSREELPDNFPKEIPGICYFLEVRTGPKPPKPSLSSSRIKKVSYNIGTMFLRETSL
Soluble guanylate cyclase, sequence (Q02108 whole entry): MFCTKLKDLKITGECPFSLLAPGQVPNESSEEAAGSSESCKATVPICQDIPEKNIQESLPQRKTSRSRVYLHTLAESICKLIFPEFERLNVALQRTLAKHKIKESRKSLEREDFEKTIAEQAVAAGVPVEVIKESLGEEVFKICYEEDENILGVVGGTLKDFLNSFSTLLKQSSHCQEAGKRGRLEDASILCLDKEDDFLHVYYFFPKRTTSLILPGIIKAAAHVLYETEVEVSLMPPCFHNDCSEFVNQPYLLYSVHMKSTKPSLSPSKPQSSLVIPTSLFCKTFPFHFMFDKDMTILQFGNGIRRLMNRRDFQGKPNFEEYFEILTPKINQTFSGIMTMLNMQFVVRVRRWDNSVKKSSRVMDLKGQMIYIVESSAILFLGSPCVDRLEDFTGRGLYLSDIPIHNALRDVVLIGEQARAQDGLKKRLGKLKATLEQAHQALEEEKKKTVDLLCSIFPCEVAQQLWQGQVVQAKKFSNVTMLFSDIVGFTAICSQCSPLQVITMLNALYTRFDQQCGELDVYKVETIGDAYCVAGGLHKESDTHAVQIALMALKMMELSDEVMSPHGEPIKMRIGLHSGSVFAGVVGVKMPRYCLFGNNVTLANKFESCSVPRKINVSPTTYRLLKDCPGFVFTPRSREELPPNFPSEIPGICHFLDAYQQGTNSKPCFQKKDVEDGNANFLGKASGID

Activity [1]	EC50 [2] [µM]	Activity [3]	SMILES
29	21.9	3.4	[N-]=[N+]=Nc1ccc2c(-c3ccc(CO)o3)nn(Cc3ccccc3)c2c1
4.4		1.7	[N-]=[N+]=Nc1ccc2c(c1)c(-c1ccc(CO)o1)nn2Cc1ccccc1
7.1		2	[N-]=[N+]=Nc1cccc(Cn2nc(-c3ccc(CO)o3)c3ccccc32)c1
20.3		4.7	[N-]=[N+]=Nc1ccc(Cn2nc(-c3ccc(CO)o3)c3ccccc32)cc1
139		9.2	OCc1ccc(-c2nn(Cc3ccccc3)c3ccccc23)o1

— ChEMBL document CHEMBL1138113, “The design and synthesis of YC-1 analogues as probes for soluble guanylate cyclase” (Bioorg Med Chem Lett, 2006)
